In data set [1] the test system is Trypanosoma cruzi. In words: Antiparasitic activity against epimastigotes of Trypanosoma cruzi Dm28c assessed as reduction of parasite count after 5 days. Type of data set: functional. The note with it: 120 h.
Data set [2] concerns Trypanosoma cruzi. In words: Antiparasitic activity against trypomastigotes of Trypanosoma cruzi Y assessed as reduction of parasite count after 24 hrs. The data set is classed as functional.
A short description of data set [3]: Cytotoxicity against BALB/c mouse splenocytes assessed as maximum non-toxic concentration by measuring [3H]-thymidine incorporation after 24 hrs by liquid scintillation counting. The data set is classed as cell-based, Splenocyte. An outline of the steps:
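BALB/c splenocytes, 5 x 10^6 cells/well, given compounds at 1.23, 3.7, 33.33 and 100 µg/mL, 1% DMSO final, triplicate; 24 h at 37 °C, 5% CO2. Then 1.0 µCi [3H]-thymidine added; cells harvested and counted by liquid scintillation. Highest non-cytotoxic concentration taken from % incorporation.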

Data set [4] has as its system Trypanosoma cruzi. In words: Antitrypanosomal activity against amastigote and trypomastigote forms of Trypanosoma cruzi Tulahuen expressing beta-galactosidase gene infected in mouse L-929 cells assessed as inhibition of parasite growth after 7 days by colorimetric betagalactosidase assay. The note with it: L929, 168 h. Type of data set: functional, organism-based.
The nature of data set [5]: Cytotoxicity against mouse L929 cells assessed as cell viability after 96 hrs by alamarBlue assay. The data set is classed as cell-based. An outline of the steps:
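Uninfected L-929 cells at the same cell number and timing as the beta-galactosidase assay; increasing concentrations starting at the T. cruzi IC50, quadruplicate. After 96 h, alamarBlue added; absorbance at 570 and 600 nm read 6 h later. Viability as % reduction versus untreated; CC50 by linear interpolation.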
For orientation: Alamar Blue is a resazurin reagent that responds to reducing activity.

Data set [6] is described as follows: Selectivity index, ratio of CC50 for mouse L929 cells to IC50 for amastigote and trypomastigote forms of Trypanosoma cruzi Tulahuen. The data set is classed as functional. A digest of the protocol: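 SI = CC50 in uninfected L-929 fibroblasts (alamarBlue, 96 h) divided by IC50 against intracellular amastigote/trypomastigote forms (beta-galactosidase assay, 7 days).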

In data set [7] the target is Cruzipain (Trypanosoma cruzi) (UniProt P25779). In words: Inhibition of Trypanosoma cruzi catalytic activity of cruzain using Z-FR-AMC as substrate at 50 uM after 10 mins by fluorescence assay.
Data set [8] relates to Trypanosoma cruzi. In words: Antitrypanosomal activity against amastigote and trypomastigote forms of Trypanosoma cruzi Tulahuen expressing beta-galactosidase gene infected in mouse L-929 cells assessed as inhibition of parasite growth at 100 uM after 7 days by colorimetric betagalactosidase assay. Type of data set: functional. The following applies: L929, 168 h.
Data set [9] relates to Trypanosoma cruzi. The data set can be described thus: Antiparasitic activity against trypomastigotes of Trypanosoma cruzi Y assessed as induction of parasite death at 5 uM after 24 hrs using propidium iodide staining after 24 hrs by flow cytometry analysis. The data set is classed as functional. A digest of the protocol:
(§1)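 Y strain trypomastigotes (4x10^5) in RPMI-1640 with 10% FBS, exposed to test agent for 24 h at 37 °C, 5% CO2; then stained with propidium iodide and analysed by flow cytometry, at least 10,000 events. Read-out is % PI-positive cells versus untreated parasites; Triton X-100 as positive control. Two independent experiments, each concentration in duplicate.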

Data set [10] deals with Trypanosoma cruzi. In words: Antiparasitic activity against trypomastigotes of Trypanosoma cruzi Y assessed as induction of parasite death at 0.5 uM after 24 hrs using propidium iodide staining after 24 hrs by flow cytometry analysis. The data set is classed as functional. An outline of the steps:
as §1
Background: In flow cytometry, cells or beads pass a laser one at a time.

Data set [11] has as its system Trypanosoma cruzi. In words: Antiparasitic activity against trypomastigotes of Trypanosoma cruzi Y assessed as induction of parasite death after 24 hrs using propidium iodide staining after 24 hrs by flow cytometry analysis. The data set is classed as functional, organism-based. An outline of the steps: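 Y strain trypomastigotes (4x10^5) in RPMI-1640 + 10% FBS exposed to 0.5 or 5.0 µM of each thiosemicarbazone, benznidazole 25 µM, or Triton X-100, for 24 h at 37 °C, 5% CO2. Then PI-stained and read by flow cytometry, at least 10,000 events. Two independent experiments, duplicates.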

The next data set concerns the target Cruzipain (Trypanosoma cruzi, UniProt P25779). The data set can be described thus: Inhibition of Trypanosoma cruzi catalytic activity of cruzain using Z-FR-AMC as substrate after 10 mins by fluorescence assay.
Data set [12] relates to Trypanosoma cruzi. The data set can be described thus: Antiparasitic activity against trypomastigotes of Trypanosoma cruzi Y assessed as induction of parasite death at 25 uM after 24 hrs using propidium iodide staining after 24 hrs by flow cytometry analysis. Type of data set: functional. An outline of the steps: as §1
The target in data set [13] is Cruzipain (Trypanosoma cruzi) (UniProt P25779). The data set can be described thus: Inhibition of Trypanosoma cruzi catalytic activity of cruzain using Z-FR-AMC as substrate at 100 uM after 10 mins by fluorescence assay.

Calls of active or inactive are those of the source. The rule behind the calls is not given here. Where only a bound is given, the exact number is not on record here.

Sequence of Cruzipain (P25779 whole entry): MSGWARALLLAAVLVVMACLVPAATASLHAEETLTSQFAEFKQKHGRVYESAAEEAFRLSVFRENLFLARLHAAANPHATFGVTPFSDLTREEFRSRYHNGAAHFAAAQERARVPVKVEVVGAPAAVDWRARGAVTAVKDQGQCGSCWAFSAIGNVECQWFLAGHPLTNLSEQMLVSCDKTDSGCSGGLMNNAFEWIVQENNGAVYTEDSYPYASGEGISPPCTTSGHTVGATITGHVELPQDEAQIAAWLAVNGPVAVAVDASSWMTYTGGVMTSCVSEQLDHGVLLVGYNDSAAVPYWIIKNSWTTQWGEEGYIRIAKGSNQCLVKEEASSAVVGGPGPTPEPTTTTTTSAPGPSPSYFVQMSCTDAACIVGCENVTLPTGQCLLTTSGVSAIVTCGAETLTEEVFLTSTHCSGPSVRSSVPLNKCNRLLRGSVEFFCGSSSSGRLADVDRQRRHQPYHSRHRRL
Sequence of Cruzipain (Trypanosoma cruzi) (P25779 123-467 limits assumed): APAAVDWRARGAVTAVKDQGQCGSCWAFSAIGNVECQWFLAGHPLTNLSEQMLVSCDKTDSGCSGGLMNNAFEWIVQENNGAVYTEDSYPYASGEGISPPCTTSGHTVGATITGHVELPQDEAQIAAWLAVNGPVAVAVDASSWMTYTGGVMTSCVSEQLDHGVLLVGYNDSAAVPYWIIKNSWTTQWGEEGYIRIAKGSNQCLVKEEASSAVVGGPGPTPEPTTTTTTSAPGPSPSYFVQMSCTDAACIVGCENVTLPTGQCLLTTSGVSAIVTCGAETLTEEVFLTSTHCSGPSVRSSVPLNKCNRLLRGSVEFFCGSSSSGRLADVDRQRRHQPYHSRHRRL

With `CC(C)c1ccc(OC/C(=N\NC(N)=S)c2ccc(Br)cc2)cc1`, the IC50 in the data set with Trypanosoma cruzi [1] amounted to 3.8 µM; in the data set on Trypanosoma cruzi [4], 12.3 µM. For the same compound, the CC50 in the data set on Trypanosoma cruzi [2] was determined as 2.9 µM. Also, the MNTC at 24 h in data set [3] is above 246000 nM. Moreover, the CC50 at 96 h in [5] amounted to 24.6 µM. In addition, in data set [6], the “Ratio CC50/IC50” value stood at 2. Further, the inhibition is 49.7% in data set [7] and “Dose-dependent effect” in the data set with Trypanosoma cruzi [11]. The inhibition at 100 µM in the data set on Trypanosoma cruzi [8] is above 70%. The Activity in the data set with Trypanosoma cruzi [9] was 42.2%; in the data set with Trypanosoma cruzi [10], 2.3%.

With `NC(=S)N/N=C(\COc1ccc(Cl)c(Cl)c1)c1ccc(Br)cc1`, the IC50 in the data set on Trypanosoma cruzi [1] was 1.8 µM; in the data set with Trypanosoma cruzi [4], 8.3 µM; at Cruzipain, 0.008 µM. For the same compound, the CC50 in the data set with Trypanosoma cruzi [2] amounted to 3 µM. In addition, the MNTC at 24 h in data set [3] was below 2300 nM. For the same compound, the CC50 at 96 h in data set [5] was 23.1 µM. The “Ratio CC50/IC50” value in data set [6] is on record as 2.8. Besides, the inhibition in data set [7] is 99.1%. For the same compound, in the data set on Trypanosoma cruzi [8], the inhibition at 100 µM is above 70%. In addition, the figures for the Activity with Trypanosoma cruzi [9] and in the data set with Trypanosoma cruzi [10] were 44.9% and 2.3%, respectively.

`O=C(Cn1ccnc1[N+](=O)[O-])NCc1ccccc1` [BENZNIDAZOLE]: the CC50 in the data set with Trypanosoma cruzi [2] came to 6.2 µM. The “Ratio CC50/IC50” value in data set [6] came out at 625. The Activity in the data set on Trypanosoma cruzi [9] came to 4.2%; with Trypanosoma cruzi [12], 56.4%.

For the compound `C/C(=N\NC(N)=S)C(C)Oc1ccccc1-c1ccccc1` (stereo not drawn), in data set [13], the inhibition entry was “inactive”.

As for `NC(=S)N/N=C(/COc1ccc(Br)cc1)c1ccc(F)cc1`, the IC50 in the data set on Trypanosoma cruzi [1] was determined as 3.8 µM; with Trypanosoma cruzi [4], 10.7 µM. Moreover, the CC50 with Trypanosoma cruzi [2] is 3.6 µM. Besides, in data set [3], the MNTC at 24 h was found to be 2600 nM. The CC50 at 96 h in [5] is below 26.2 µM. Also, the “Ratio CC50/IC50” value in data set [6] is on record as below 2.5. This compound registered an inhibition in [7] of 53.1%. For the same compound, in the data set with Trypanosoma cruzi [8], the inhibition at 100 µM is above 70%.

`NC(=S)N/N=C(\COc1ccc(F)c(Cl)c1)c1ccc(Br)cc1`: the values for the IC50 in the data set on Trypanosoma cruzi [1], in the data set with Trypanosoma cruzi [4] and against Cruzipain were 3.4 µM, 9 µM and 0.07 µM, respectively. The CC50 with Trypanosoma cruzi [2] turned out to be 1.7 µM. Further, the MNTC at 24 h in data set [3] amounted to 2400 nM. The CC50 at 96 h in data set [5] amounted to 48 µM. The “Ratio CC50/IC50” value in [6] is reported as 5.3. The compound further yielded an inhibition in data set [7] of 93.7%. Also, the inhibition at 100 µM in the data set on Trypanosoma cruzi [8] was above 70%. The Activity in the data set with Trypanosoma cruzi [9] was 34%; in the data set on Trypanosoma cruzi [10] it was 2.7%.

For the compound `Cc1ccc(/C(COc2ccc(Br)cc2)=N\NC(N)=S)cc1`, the IC50 with Trypanosoma cruzi [1] was 3.7 µM; with Trypanosoma cruzi [4] it was 7.9 µM. Also, the CC50 in the data set on Trypanosoma cruzi [2] came out at 3.1 µM. Also, the MNTC at 24 h in data set [3] amounted to 13200 nM. Moreover, the CC50 at 96 h in [5] is 13.2 µM. The “Ratio CC50/IC50” value in data set [6] worked out at 1.7. Also, the inhibition in data set [7] was found to be 70.9%. Besides, in the data set with Trypanosoma cruzi [8], the inhibition at 100 µM is above 70%.

`CC(=O)Nc1ccc(OC(C)/C(C)=N/NC(N)=S)cc1` (stereo not drawn): the inhibition entry in data set [13] is “inactive”.

For the compound `NC(=S)N/N=C(/COc1ccc(Br)cc1)c1ccc(-c2ccccc2)cc1`, the results for the IC50 with Trypanosoma cruzi [1], with Trypanosoma cruzi [4] and against Cruzipain were 3.9 µM, 3.3 µM and 0.6 µM, respectively. Further, the CC50 with Trypanosoma cruzi [2] was determined as 2.1 µM. Also, the MNTC at 24 h in data set [3] turned out to be 2300 nM. In [5], the CC50 at 96 h was found to be 22.7 µM. The “Ratio CC50/IC50” value in data set [6] came to 6.9. In data set [7], this compound displayed an inhibition of 88.9%. The inhibition at 100 µM in the data set on Trypanosoma cruzi [8] was above 70%.

In the case of `NC(=S)N/N=C(\COc1ccc(F)cc1)c1ccc(Br)cc1`, the IC50 in the data set with Trypanosoma cruzi [1] came out at 1.8 µM; with Trypanosoma cruzi [4] it was 15.7 µM; against Cruzipain, 0.4 µM. Further, the CC50 in the data set with Trypanosoma cruzi [2] came out at 3.1 µM. Further, the MNTC at 24 h in data set [3] came out at 2600 nM. The CC50 at 96 h in [5] came to 52.3 µM. The “Ratio CC50/IC50” value in data set [6] is listed as 3.3. Besides, in data set [7], the inhibition is 84%. Moreover, in the data set on Trypanosoma cruzi [8], the inhibition at 100 µM was above 70%.

By IC50 is commonly meant the point on the concentration scale where inhibition reaches its midpoint. Usually inhibition stands for the percentage by which the read-out fell short of the control.

Values taken from ChEMBL document CHEMBL3612009, “Synthesis and structure-activity relationship study of a new series of antiparasitic aryloxyl thiosemicarbazones inhibiting Trypanosoma cruzi cruzain” (Eur J Med Chem, 2015).
